According to PMC7579299 (Anti-Inflammatory & Anti-Allergy Agents in Medicinal …, 2020):

Assays:
[1] = test system: MCF-7 (human breast cancer); test: Anticancer MTT assay, breast cancer cells; format: cell-based
How it was run: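 MCF-7 cells grown in DMEM with 10% FBS, penicillin and streptomycin at 37°C in 5% CO₂. About 5000 cells/well were exposed to test compound at 50-500 µg/mL (1 mg/ml DMSO working solution, 0.45-micron filtered) for 24, 48 or 72 h. MTT was added for 2 h, then lysis buffer for 4 h, and A570 was read. Viability = mean OD/control OD × 100.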

[2] = test system: Human Red Blood Cell (HRBC) membrane; test: HRBC membrane stabilization method; format: cell-based
How it was run: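 Human red blood cell membrane stabilization assay, run in quadruplicate with diclofenac as reference. Hemolysis in distilled water was taken as 100%. Protection was calculated as % inhibition of hemolysis = 100 × (OD control − OD sample)/OD control.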

SMILES: COc1cccc2c1C(=O)c1c(O)c3c(c(O)c1C2=O)C[C@@](O)(C(=O)CO)C[C@@H]3O[C@H]1C[C@H](N)[C@H](O)[C@H](C)O1 [Doxorubicin]
- Relative percentage activity (anticancer) [1]: 89.47 ± 2.87%

SMILES: O=C(O)Cc1ccccc1Nc1c(Cl)cccc1Cl [Diclofenac]
- IC50 ([2]; Homo sapiens, Erythrocyte, read-out: HRBC membrane protection IC50): 0.15 µM
- HRBC membrane average protection ([2]; n=4): 82.15%
